Data published in ChEMBL document CHEMBL1144562, “Synthesis of a new class of 2-anilino substituted nicotinyl arylsulfonylhydrazides as potential anticancer and antibacterial agents” (2007).
Converted amounts (≈) assume the structure as drawn.

What was measured:
[1] = system: COLO 205; assay: Antitumor activity against COLO205 cells; assay type: functional; conditions: Homo sapiens
[2] = system: TK-10; assay: Antitumor activity against TK10 cells; assay type: functional; conditions: Homo sapiens
Summary of the method: (§1)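 Tested in the NCI 60-human-tumour-cell-line panel at five concentrations, in 10-fold dilutions from 10^-4 to 10^-8 M. Three parameters were taken from the dose-response data, each as log10 of the molar concentration: GI50 (50% net growth inhibition), TGI (total growth inhibition) and LC50 (50% net cell death).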

[3] = Antitumor activity against HL60 (TB) cells; assay type: functional, HL-60(TB); conditions: Homo sapiens, HL-60
Summary of the method: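 NCI 60-cell-line in vitro screen (leukaemia subpanel). Compound tested at five 10-fold dilutions from 10^-4 to 10^-8 M. Dose-response parameters: GI50 (concentration giving 50% net growth inhibition), TGI (total growth inhibition) and LC50 (50% net cell death), each reported as log10 of molar concentration.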

[4] = system: Staphylococcus epidermidis; assay: Antibacterial activity against Staphylococcus epidermidis MTCC 435 after 18 hrs; assay type: functional; conditions: MTCC 435, 18 h
Summary of the method: (§2)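 Disc diffusion (Kirby–Bauer) on Mueller-Hinton agar inoculated with fresh bacteria at 1-5 × 10^4 cfu mL-1. Compounds were dissolved in DMF at a range of concentrations, and discs were placed in triplicate. Plates were incubated at 30 °C for 18 h. MIC was taken as the lowest concentration giving no visible bacterial growth on the plate.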

[5] = system: HOP-62; assay: Antitumor activity against HOP62 cells; assay type: functional; conditions: Homo sapiens
[6] = system: ACHN; assay: Antitumor activity against ACHN cells; assay type: functional; conditions: Homo sapiens
[7] = system: DU-145; assay: Antitumor activity against DU145 cells; assay type: functional; conditions: Homo sapiens
[8] = system: U-251; assay: Antitumor activity against U251 cells; assay type: functional; conditions: Homo sapiens; summary of the method: as §1
[9] = system: CCRF-CEM; assay: Antitumor activity against CCRF-CEM cells; assay type: functional; conditions: Homo sapiens
[10] = system: K562; assay: Antitumor activity against K562 cells; assay type: functional; conditions: Homo sapiens
[11] = system: T47D; assay: Antitumor activity against T47D cells; assay type: functional; conditions: Homo sapiens; summary of the method: as §1
[12] = system: OVCAR-3; assay: Antitumor activity against OVCAR-3 cells; assay type: functional; conditions: Homo sapiens
[13] = system: PC-3; assay: Antitumor activity against PC3 cells; assay type: functional; conditions: Homo sapiens
[14] = system: HT-29; assay: Antitumor activity against HT29 cells; assay type: functional; conditions: Homo sapiens
[15] = system: Vibrio; assay: Antibacterial activity against Vibrio species after 18 hrs; assay type: functional; summary of the method: as §2
[16] = system: SW-620; assay: Antitumor activity against SW620 cells; assay type: functional; conditions: Homo sapiens; summary of the method: as §1
[17] = system: A549; assay: Antitumor activity against A549 cells; assay type: functional; conditions: Homo sapiens
[18] = system: HCC 2998; assay: Antitumor activity against HCC2998 cells; assay type: functional; conditions: Homo sapiens
[19] = system: 786-0; assay: Antitumor activity against 786-0 cells; assay type: functional; conditions: Homo sapiens
[20] = system: HOP-92; assay: Antitumor activity against HOP92 cells; assay type: functional; conditions: Homo sapiens
[21] = system: SNB-19; assay: Antitumor activity against SNB19 cells; assay type: functional; conditions: Homo sapiens; summary of the method: as §1
[22] = system: SN12C; assay: Antitumor activity against SN12C cells; assay type: functional; conditions: Homo sapiens; summary of the method: as §1
[23] = system: RXF 393; assay: Antitumor activity against RXF393 cells; assay type: functional; conditions: Homo sapiens
[24] = system: M14; assay: Antitumor activity against M14 cells; assay type: functional; conditions: Homo sapiens
[25] = Antitumor activity against NCI-H322 cells; assay type: functional; conditions: Homo sapiens
[26] = system: KM12; assay: Antitumor activity against KM12 cells; assay type: functional; conditions: Homo sapiens
[27] = Antitumor activity against MALME 3M cells; assay type: functional; conditions: Homo sapiens
[28] = system: SNB-75; assay: Antitumor activity against SNB75 cells; assay type: functional; conditions: Homo sapiens; summary of the method: as §1
[29] = system: NCI-H226; assay: Antitumor activity against NCI-H226 cells; assay type: functional; conditions: Homo sapiens
[30] = system: OVCAR-4; assay: Antitumor activity against OVCAR4 cells; assay type: functional; conditions: Homo sapiens
[31] = system: MDA-MB-435; assay: Antitumor activity against MDA-MB-435 cells; assay type: functional; conditions: Homo sapiens
[32] = system: Bacillus subtilis; assay: Antibacterial activity against Bacillus subtilis MTCC 441 after 18 hrs; assay type: functional; conditions: MTCC 441, 18 h; summary of the method: as §2
[33] = system: HCT-15; assay: Antitumor activity against HCT15 cells; assay type: functional; conditions: Homo sapiens
[34] = system: SK-MEL-28; assay: Antitumor activity against SK-MEL-28 cells; assay type: functional; conditions: Homo sapiens
[35] = system: SF-539; assay: Antitumor activity against SF539 cells; assay type: functional; conditions: Homo sapiens
[36] = system: UACC-257; assay: Antitumor activity against UACC257 cells; assay type: functional; conditions: Homo sapiens; summary of the method: as §1
[37] = system: UACC-62; assay: Antitumor activity against UACC62 cells; assay type: functional; conditions: Homo sapiens; summary of the method: as §1
[38] = system: OVCAR-8; assay: Antitumor activity against OVCAR8 cells; assay type: functional; conditions: Homo sapiens
[39] = system: SR; assay: Antitumor activity against SR cells; assay type: functional; conditions: Homo sapiens; summary of the method: as §1
[40] = system: SF-268; assay: Antitumor activity against SF268 cells; assay type: functional; conditions: Homo sapiens
[41] = read-out: Log LC50 (the source's name) (converted)

CC(=O)Nc1ccc(S(=O)(=O)NNC(=O)c2cccnc2Nc2ccc(Cl)cc2)cc1
GI50 [1]: 10.2 µM | LC50 [1]: > 100 µM | TGI ([1]; read-out: Log TGI (converted)): 57.5 µM | GI50 [2]: 25.1 µM | LC50 [2]: > 100 µM | TGI ([2]; read-out: Log TGI (converted)): > 100 µM | GI50 [3]: 9.77 µM | LC50 [3]: > 100 µM | TGI ([3]; read-out: Log TGI (converted)): > 100 µM | MIC [4]: 22 µg/mL (≈ 47.8 µM) | GI50 [5]: > 100 µM | CC50 [5, 41]: > 100 µM | TGI ([5]; read-out: Log TGI (converted)): > 100 µM | GI50 [6]: 52.5 µM | LC50 [6]: > 100 µM | TGI ([6]; read-out: Log TGI (converted)): 75.9 µM | GI50 [7]: 34.7 µM | LC50 [7]: > 100 µM | TGI ([7]; read-out: Log TGI (converted)): > 100 µM | GI50 [8]: 24 µM | LC50 [8]: > 100 µM | TGI ([8]; read-out: Log TGI (converted)): > 100 µM | LC50 [9]: > 100 µM | TGI ([9]; read-out: Log TGI (converted)): > 100 µM | GI50 ([9]; read-out: pGI50 (converted)): 21.4 µM | GI50 [10]: 8.51 µM | LC50 [10]: > 100 µM | TGI ([10]; read-out: Log TGI (converted)): > 100 µM | GI50 [11]: 6.31 µM | CC50 [11, 41]: > 100 µM | TGI ([11]; read-out: Log TGI (converted)): > 100 µM | GI50 [12]: 3.72 µM | CC50 [12, 41]: > 100 µM | TGI ([12]; read-out: Log TGI (converted)): > 100 µM | GI50 [13]: 29.5 µM | LC50 [13]: > 100 µM | TGI ([13]; read-out: Log TGI (converted)): > 100 µM | GI50 [14]: 3.98 µM | LC50 [14]: > 100 µM | TGI ([14]; read-out: Log TGI (converted)): > 100 µM | MIC [15]: 18 µg/mL (≈ 39.1 µM) | GI50 [16]: 7.59 µM | CC50 [16, 41]: > 100 µM | TGI ([16]; read-out: Log TGI (converted)): > 100 µM | GI50 [17]: 32.4 µM | LC50 [17]: > 100 µM | TGI ([17]; read-out: Log TGI (converted)): > 100 µM | GI50 [18]: 8.32 µM | LC50 [18]: > 100 µM | TGI ([18]; read-out: Log TGI (converted)): > 100 µM | GI50 [19]: 47.9 µM | LC50 (lethal concentration, 50%) [19]: > 100 µM | TGI ([19]; read-out: Log TGI (converted)): > 100 µM | GI50 [20]: > 100 µM | CC50 [20, 41]: > 100 µM | TGI ([20]; read-out: Log TGI (converted)): > 100 µM | GI50 [21]: 14.1 µM | CC50 [21, 41]: > 100 µM | TGI ([21]; read-out: Log TGI (converted)): > 100 µM | GI50 [22]: 58.9 µM | LC50 [22]: > 100 µM | TGI ([22]; read-out: Log TGI (converted)): > 100 µM | GI50 [23]: 37.2 µM | LC50 [23]: > 100 µM | TGI ([23]; read-out: Log TGI (converted)): > 100 µM | GI50 [24]: 11.5 µM | LC50 [24]: > 100 µM | TGI ([24]; read-out: Log TGI (converted)): > 100 µM | GI50 [25]: > 100 µM | CC50 [25, 41]: > 100 µM | TGI ([25]; read-out: Log TGI (converted)): > 100 µM | GI50 [26]: 4.17 µM | CC50 [26, 41]: > 100 µM | TGI ([26]; read-out: Log TGI (converted)): > 100 µM | GI50 [27]: > 100 µM | CC50 [27, 41]: > 100 µM | TGI ([27]; read-out: Log TGI (converted)): > 100 µM | GI50 [28]: 5.5 µM | CC50 [28, 41]: > 100 µM | TGI ([28]; read-out: Log TGI (converted)): > 100 µM | GI50 [29]: 42.7 µM | CC50 [29, 41]: > 100 µM | TGI ([29]; read-out: Log TGI (converted)): > 100 µM | GI50 [30]: 44.7 µM | LC50 (lethal concentration, 50%) [30]: > 100 µM | TGI ([30]; read-out: Log TGI (converted)): > 100 µM | GI50 [31]: 3.24 µM | LC50 [31]: > 100 µM | TGI ([31]; read-out: Log TGI (converted)): > 100 µM | MIC [32]: 17 µg/mL (≈ 37 µM) | GI50 [33]: 13.8 µM | LC50 [33]: > 100 µM | TGI ([33]; read-out: Log TGI (converted)): > 100 µM | GI50 [34]: 23.4 µM | LC50 [34]: > 100 µM | TGI ([34]; read-out: Log TGI (converted)): > 100 µM | GI50 [35]: 15.5 µM | LC50 [35]: > 100 µM | TGI ([35]; read-out: Log TGI (converted)): 75.9 µM | GI50 [36]: 89.1 µM | LC50 [36]: > 100 µM | TGI ([36]; read-out: Log TGI (converted)): > 100 µM | GI50 [37]: 8.91 µM | LC50 [37]: > 100 µM | TGI ([37]; read-out: Log TGI (converted)): > 100 µM | GI50 [38]: 36.3 µM | CC50 [38, 41]: > 100 µM | TGI ([38]; read-out: Log TGI (converted)): > 100 µM | GI50 [39]: 6.31 µM | LC50 [39]: > 100 µM | TGI ([39]; read-out: Log TGI (converted)): > 100 µM | GI50 [40]: 21.9 µM | LC50 [40]: > 100 µM | TGI ([40]; read-out: Log TGI (converted)): > 100 µM
